Calls of active or inactive are those of the source. The calls are words filed in the database; no cut-off is given here.
Assays:
MCF7 = experiment: Cytotoxicity against human MCF7 cells incubated for 72 hrs by Sulphorhodamine assay; format: functional, cell-based; details: MCF7, 72 h
MDA-MB-231 = experiment: Cytotoxicity against human MDA-MB-231 cells incubated for 72 hrs by Sulphorhodamine assay; format: functional, cell-based; details: MDA-MB-231, 72 h
Tubulin (Homo sapiens) = Tubulin (Homo sapiens) (UniProt P68371+Q9H4B7+P0DPH7+P68366+Q13509+Q71U36+P04350+Q3ZCM7+P07437+P68363+Q9BQE3+Q6PEY2+Q13885+Q9BVA1+Q9BUF5); experiment: Induction of microtubule stabilization in human HeLa cells assessed as effect on cellular cytoskeletal network of tubulin at 5 to 10 uM incubated for 4 hrs by Alexa Fluor 488 staining based confocal microscopic analysis; format: cell-based; details: dose 5-10 µM
In short: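 HeLa cells treated for 4 h at 5 and 10 μM. Microtubules immunostained with Alexa Fluor 488-conjugated anti-β-tubulin and imaged by confocal microscopy with a 60× Plan Apochromat objective. References: paclitaxel 5 nM, podophyllotoxin 5 μM.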

[1] = Antiinflammatory activity in mouse peritoneal macrophage assessed as reduction in LPS-induced IL6 production at 1 ug/ml; format: functional; details: dose 1 µg/ml
[2] = Toxicity in Swiss albino mouse assessed as RBC level at 300 mg/kg, po administered for 7 days (reference value: 7.13 +/- 0.40 million/mm3); format: organism-based, Erythrocyte; details: in vivo, 168 h, time 7 day
In short: (§1)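 Single acute oral dose (5, 50, 300 or 1000 mg/kg) given to Swiss albino mice, n = 6, with 7-day observation. At the end, haematological and serum biochemical parameters were measured. Compared with untreated controls; mean ± SE, ANOVA, p < 0.05.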

[3] = Toxicity in Swiss albino mouse assessed as RBC level at 1000 mg/kg, po administered for 7 days (reference value: 7.13 +/- 0.40 million/mm3); format: organism-based, Erythrocyte; details: in vivo, 168 h, time 7 day; in short: as §1
[4] = Toxicity in Swiss albino mouse assessed as WBC level at 5 mg/kg, po administered for 7 days (reference value: 5.29 +/- 0.51 10^3/mm3); format: organism-based; details: in vivo, 168 h, time 7 day
[5] = Toxicity in Swiss albino mouse assessed as WBC level at 50 mg/kg, po administered for 7 days (reference value: 5.29 +/- 0.51 10^3/mm3); format: organism-based; details: in vivo, 168 h, time 7 day
[6] = Toxicity in Swiss albino mouse assessed as WBC level at 300 mg/kg, po administered for 7 days (reference value: 5.29 +/- 0.51 10^3/mm3); format: organism-based; details: in vivo, 168 h, time 7 day
[7] = Hepatotoxicity in Swiss albino mouse assessed as alkaline phosphatase level at 5 mg/kg, po administered for 7 days (reference value: 260.10 +/- 26.76 U/L); format: toxicity, organism-based; details: in vivo, 168 h, time 7 day; in short: as §1
[8] = Hepatotoxicity in Swiss albino mouse assessed as alkaline phosphatase level at 50 mg/kg, po administered for 7 days (reference value: 260.10 +/- 26.76 U/L); format: toxicity, organism-based; details: in vivo, 168 h, time 7 day; in short: as §1
[9] = Hepatotoxicity in Swiss albino mouse assessed as SGOT level at 5 mg/kg, po administered for 7 days (reference value: 31.51 +/- 6.31 U/L); format: toxicity, organism-based; details: in vivo, 168 h, time 7 day; in short: as §1
[10] = Hepatotoxicity in Swiss albino mouse assessed as SGOT level at 300 mg/kg, po administered for 7 days (reference value: 31.51 +/- 6.31 U/L); format: toxicity, organism-based; details: in vivo, 168 h, time 7 day; in short: as §1
[11] = Hepatotoxicity in Swiss albino mouse assessed as SGOT level at 1000 mg/kg, po administered for 7 days (reference value: 31.51 +/- 6.31 U/L); format: toxicity, organism-based; details: in vivo, 168 h, time 7 day; in short: as §1
[12] = Hepatotoxicity in Swiss albino mouse assessed as SGPT level at 300 mg/kg, po administered for 7 days (reference value: 17.01 +/- 2.33 U/L); format: toxicity, organism-based; details: in vivo, 168 h, time 7 day; in short: as §1
[13] = Hepatotoxicity in Swiss albino mouse assessed as SGPT level at 1000 mg/kg, po administered for 7 days (reference value: 17.01 +/- 2.33 U/L); format: toxicity, organism-based; details: in vivo, 168 h, time 7 day; in short: as §1
[14] = Hepatotoxicity in Swiss albino mouse assessed as albumin level at 300 mg/kg, po administered for 7 days (reference value: 4.12 +/- 0.17 g/dl); format: toxicity, organism-based; details: in vivo, 168 h, time 7 day; in short: as §1
[15] = Hepatotoxicity in Swiss albino mouse assessed as serum protein level at 5 mg/kg, po administered for 7 days (reference value: 5.73 +/- 0.21 mg/ml); format: toxicity, organism-based; details: in vivo, 168 h, time 7 day; in short: as §1
[16] = Hepatotoxicity in Swiss albino mouse assessed as serum protein level at 50 mg/kg, po administered for 7 days (reference value: 5.73 +/- 0.21 mg/ml); format: toxicity, organism-based; details: in vivo, 168 h, time 7 day; in short: as §1
[17] = Hepatotoxicity in Swiss albino mouse assessed as serum protein level at 300 mg/kg, po administered for 7 days (reference value: 5.73 +/- 0.21 mg/ml); format: toxicity, organism-based; details: in vivo, 168 h, time 7 day; in short: as §1
[18] = Hepatotoxicity in Swiss albino mouse assessed as serum protein level at 1000 mg/kg, po administered for 7 days (reference value: 5.73 +/- 0.21 mg/ml); format: toxicity, organism-based; details: in vivo, 168 h, time 7 day; in short: as §1
[19] = Renal toxicity in Swiss albino mouse assessed as creatinine level at 5 mg/kg, po administered for 7 days (reference value: 0.76 +/- 0.06 mg/dl); format: organism-based; details: in vivo, 168 h, time 7 day; in short: as §1
[20] = Renal toxicity in Swiss albino mouse assessed as creatinine level at 50 mg/kg, po administered for 7 days (reference value: 0.76 +/- 0.06 mg/dl); format: organism-based; details: in vivo, 168 h, time 7 day; in short: as §1
[21] = Renal toxicity in Swiss albino mouse assessed as creatinine level at 300 mg/kg, po administered for 7 days (reference value: 0.76 +/- 0.06 mg/dl); format: organism-based; details: in vivo, 168 h, time 7 day; in short: as §1
[22] = Toxicity in Swiss albino mouse assessed as cholesterol level at 5 mg/kg, po administered for 7 days (reference value: 140.17 +/- 3.76 mg/dl); format: organism-based; details: in vivo, 168 h, time 7 day
[23] = Toxicity in Swiss albino mouse assessed as cholesterol level at 50 mg/kg, po administered for 7 days (reference value: 140.17 +/- 3.76 mg/dl); format: organism-based; details: in vivo, 168 h, time 7 day
[24] = Toxicity in Swiss albino mouse assessed as triglyceride level at 50 mg/kg, po administered for 7 days (reference value: 136.88 +/- 3.12 mg/dl); format: organism-based; details: in vivo, 168 h, time 7 day
[25] = Toxicity in Swiss albino mouse assessed as triglyceride level at 300 mg/kg, po administered for 7 days (reference value: 136.88 +/- 3.12 mg/dl); format: organism-based; details: in vivo, 168 h, time 7 day
[26] = Toxicity in Swiss albino mouse assessed as change in relative lungs weight at 5 to 1000 mg/kg, po administered for 7 days; format: organism-based; details: in vivo, 168 h, dose 5-1000 mg/kg, time 7 day
[27] = Toxicity in Swiss albino mouse assessed as change in relative brain weight at 5 to 1000 mg/kg, po administered for 7 days; format: organism-based; details: in vivo, 168 h, dose 5-1000 mg/kg, time 7 day
[28] = Toxicity in Swiss albino mouse assessed as change in relative kidney weight at 5 to 1000 mg/kg, po administered for 7 days; format: organism-based; details: in vivo, 168 h, dose 5-1000 mg/kg, time 7 day
[29] = Toxicity in Swiss albino mouse assessed as change in relative spleen weight at 5 to 1000 mg/kg, po administered for 7 days; format: organism-based; details: in vivo, 168 h, dose 5-1000 mg/kg, time 7 day
[30] = Toxicity in Swiss albino mouse assessed as morbidity at 5 to 1000 mg/kg, po administered for 7 days; format: organism-based; details: in vivo, 168 h, dose 5-1000 mg/kg, time 7 day
[31] = Toxicity in Swiss albino mouse assessed as mortality at 5 to 1000 mg/kg, po administered for 7 days; format: organism-based; details: in vivo, 168 h, dose 5-1000 mg/kg, time 7 day

Compound: COc1cc(C2/C(=C/c3ccc(/C=C/C(=O)NO)cc3)C(=O)c3cc(OC)c(OC)c(OC)c32)cc(OC)c1OC (centres undefined)
- IC50 (MCF7): > 100000 nM
- IC50 (MDA-MB-231): 360 nM
- Activity (Tubulin (Homo sapiens)): Active
- Activity [1]: 2617.2 pg/mL
- Activity [2]: 8.48 million/mm3
- Activity [3]: 8.53 million/mm3
- Activity [4]: 5.01 10^3/mm3
- Activity [5]: 4.34 10^3/mm3
- Activity [6]: 5.75 10^3/mm3
- Activity [7]: 221.34 U/L
- Activity [8]: 281.72 U/L
- Activity [9]: 28.87 U/L
- Activity [10]: 29.93 U/L
- Activity [11]: 33.4 U/L
- Activity [12]: 17.95 U/L
- Activity [13]: 22.91 U/L
- Activity [14]: 4.46 g/dL
- Activity [15]: 5.44 mg/mL
- Activity [16]: 5.64 mg/mL
- Activity [17]: 5.45 mg/mL
- Activity [18]: 5.87 mg/mL
- Activity [19]: 0.58 mg/dL
- Activity [20]: 0.69 mg/dL
- Activity [21]: 0.64 mg/dL
- Activity [22]: 162.42 mg/dL
- Activity [23]: 157.99 mg/dL
- Activity [24]: 129.78 mg/dL
- Activity [25]: 127.18 mg/dL
- Activity [26]: Non-Toxic
- Activity [27]: Non-Toxic
- Activity [28]: Non-Toxic
- Activity [29]: Non-Toxic
- Activity [30]: Non-Toxic
- Activity [31]: Non-Toxic
